The results in this text go back to ChEMBL document CHEMBL3785023, “Development and Pharmacological Characterization of Selective Blockers of 2-Arachidonoyl Glycerol Degradation with Efficacy in Rodent Models of Multiple Sclerosis and Pain” (J Med Chem, 2016).

Structures are written as SMILES. The source made the active and inactive calls.

In general, IC50 refers to the concentration that gives 50% inhibition.

In data set [1] the test system is Heart. The data set can be described thus: Cardiotoxicity in Langendorff-perfused Sprague-Dawley rat heart assessed as time duration of cardiac cycle length at 0.01 uM by ECG analysis (reference value: 238.38 +/- 9.23 milliseconds). The format is toxicity, tissue-based.
The test system of data set [2] is Heart. The data set is described as follows: Cardiotoxicity in Langendorff-perfused Sprague-Dawley rat heart assessed as time duration of cardiac cycle length at 1 uM by ECG analysis (reference value: 238.38 +/- 9.23 milliseconds). The format is toxicity, tissue-based.
For data set [3], the system named is Heart. The data set can be described thus: Cardiotoxicity in Langendorff-perfused Sprague-Dawley rat heart assessed as atrioventricular conduction time at 0.001 uM by ECG analysis (reference value: 45.62 +/- 4.49 milliseconds). The format is toxicity, tissue-based.
The subject of data set [4] is Heart. The data set can be described thus: Cardiotoxicity in Langendorff-perfused Sprague-Dawley rat heart assessed as atrioventricular conduction time at 0.1 uM by ECG analysis (reference value: 45.62 +/- 4.49 milliseconds). The format is toxicity, tissue-based.
In data set [5] the test system is Heart. The data set can be described thus: Cardiotoxicity in Langendorff-perfused Sprague-Dawley rat heart assessed as intraventricular conduction time at 0.01 uM by ECG analysis (reference value: 14.26 +/- 0.71 milliseconds). The format is toxicity, tissue-based, Cardiac ventricle.
Data set [6] deals with Heart. The data set can be described thus: Cardiotoxicity in Langendorff-perfused Sprague-Dawley rat heart assessed as time duration of action potential at 0.001 uM by ECG analysis (reference value: 75.65 +/- 0.87 milliseconds). The format is toxicity, tissue-based.
Data set [7] concerns Heart. The data set is described as follows: Cardiotoxicity in Langendorff-perfused Sprague-Dawley rat heart assessed as time duration of action potential at 0.1 uM by ECG analysis (reference value: 75.65 +/- 0.87 milliseconds). The format is toxicity, tissue-based.
Data set [8] relates to Heart. The data set can be described thus: Cardiotoxicity in Langendorff-perfused Sprague-Dawley rat heart assessed as time duration of action potential at 1 uM by ECG analysis (reference value: 75.65 +/- 0.87 milliseconds). The format is toxicity, tissue-based.
The subject of data set [9] is Mus musculus. The data set is described as follows: Toxicity in CD-1 mouse assessed as changes in normal pain threshold at 3 to 10 mg/kg, po measured up to 60 mins by hot plate test. The format is organism-based. The settings on record: in vivo, 1 h. In general terms: In hot-plate and tail-flick tests a longer latency is read as antinociception.
Another data set deals with T1, Monoglyceride lipase (Homo sapiens, UniProt Q99685).
T1 sequence (Q99685 whole entry): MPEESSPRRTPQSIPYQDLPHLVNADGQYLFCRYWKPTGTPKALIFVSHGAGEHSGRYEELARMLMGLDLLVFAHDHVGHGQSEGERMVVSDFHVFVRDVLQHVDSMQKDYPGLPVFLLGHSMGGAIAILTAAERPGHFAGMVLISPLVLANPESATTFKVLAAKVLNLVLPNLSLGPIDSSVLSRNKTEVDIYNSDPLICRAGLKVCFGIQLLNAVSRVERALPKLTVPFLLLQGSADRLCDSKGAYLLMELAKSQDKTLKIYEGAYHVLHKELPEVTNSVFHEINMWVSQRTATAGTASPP
The data set can be described thus: Inhibition of recombinant C-terminal His6-tagged human MAGL expressed in Escherichia coli using 2-arachidonoyl-[3H]-glycerol as substrate incubated for 20 mins by scintillation counting method.

For data set [10], the system named is Mus musculus. The data set is described as follows: Antinociceptive activity in ip dosed CD-1 mouse assessed as inhibition of formalin-induced pain response compound administered 10 mins before formalin injection measured during early phase. The format is functional. The settings on record: CD-1, ip, read-out: MED. The method, boiled down:
(§1)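 Male CD-1 mice, n = 6 per group, injected with formalin (1.25% in saline, 30 μL) into the dorsal hind paw. Inhibitor (0.1 or 0.3 mg/kg i.p. in 0.5% DMSO/saline) given 10 min before formalin. Where used, AM251 or AM630 (1 mg/kg i.p.) given 10 min before the inhibitor. Time spent lifting, licking, shaking or flinching the injected paw recorded every 5 min over 60 min.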

Data set [11] relates to Heart. The data set is described as follows: Cardiotoxicity in Langendorff-perfused Sprague-Dawley rat heart assessed as heart rate at 0.001 uM by ECG analysis (reference value: 252.78 +/- 9.28 bpm). The format is toxicity, tissue-based.
The test system of data set [12] is Heart. The data set is described as follows: Cardiotoxicity in Langendorff-perfused Sprague-Dawley rat heart assessed as heart rate at 0.01 uM by ECG analysis (reference value: 252.78 +/- 9.28 bpm). The format is toxicity, tissue-based.
Data set [13] concerns Heart. The data set can be described thus: Cardiotoxicity in Langendorff-perfused Sprague-Dawley rat heart assessed as heart rate at 0.1 uM by ECG analysis (reference value: 252.78 +/- 9.28 bpm). The format is toxicity, tissue-based.
The test system of data set [14] is Mus musculus. The data set can be described thus: Inhibition of demyelination in experimental autoimmune encephalomyelitis C57BL/6J mouse spinal cord at 3 mg/kg, ip by luxol fast blue staining based microscopic analysis. The format is functional, organism-based. The method, boiled down:
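EAE induced in female C57BL/6J mice with MOG35-55, then 3 mg/kg i.p. daily. AM251 or AM630 (1 mg/kg), where used, given 10 min before each dose. Spinal cord white matter stained with Luxol Fast Blue and demyelinated areas assessed by microscopy.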

Data set [15] has as its system Mus musculus. The data set is described as follows: Reduction of IBA1 positive cells in white matter anterior fasciculus of experimental autoimmune encephalomyelitis C57BL/6J mouse spinal cord at 3 mg/kg, ip by immunofluorescence assay. The format is functional, organism-based. The procedure, abridged:
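Female C57BL/6J mice immunized with MOG35-55 received 3 mg/kg i.p. daily. Spinal cord white matter (anterior fasciculus) was stained for Iba1, with DAPI nuclear counterstain. Iba1-positive cells were counted per optic field. One-way ANOVA with Bonferroni test.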

In data set [16] the test system is Mus musculus. The data set can be described thus: Reduction of IBA1 positive cells in white matter anterior fasciculus of experimental autoimmune encephalomyelitis C57BL/6J mouse spinal cord at 3 mg/kg, ip administered post CB1 antagonist/inverse agonist AM251 addition by immunofluorescence assay. The format is functional, organism-based. The procedure, abridged:
(§2)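 MOG35-55-immunized female C57BL/6J mice were given 3 mg/kg i.p. daily. AM251 or AM630, each at 1 mg/kg, was given 10 min before each dose. Iba1 immunofluorescence with DAPI was done on spinal cord white matter (anterior fasciculus). Positive cells were counted per optic field. One-way ANOVA with Bonferroni test.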

The subject of data set [17] is Mus musculus. The data set can be described thus: Reduction of IBA1 positive cells in white matter anterior fasciculus of experimental autoimmune encephalomyelitis C57BL/6J mouse spinal cord at 3 mg/kg, ip administered post CB2 antagonist/inverse agonist AM630 addition by immunofluorescence assay. The format is functional, organism-based. The procedure, abridged:
as §2

In data set [18] the test system is Mus musculus. The data set is described as follows: Antinociceptive activity in CD-1 mouse assessed as inhibition of formalin-induced pain response at 0.1 to 0.3 mg/kg, ip dosed 10 mins before formalin injection measured during late phase. The format is functional, organism-based. The method, boiled down:
as §1

Data set [19] has as its system Mus musculus. The data set is described as follows: Antinociceptive activity in CD-1 mouse assessed as inhibition of formalin-induced early phase pain response at 0.1 to 0.3 mg/kg, ip dosed 10 mins before formalin injection measured every 5 mins for 60 mins in presence of CB1 antagonist/inverse agonist AM251. The format is functional, organism-based. The method, boiled down: as §1

Data set [20] concerns Mus musculus. The data set can be described thus: Antinociceptive activity in CD-1 mouse assessed as inhibition of formalin-induced late phase pain response at 0.1 to 0.3 mg/kg, ip dosed 10 mins before formalin injection measured every 5 mins for 60 mins in presence of CB1 antagonist/inverse agonist AM251. The format is functional, organism-based. The method, boiled down: as §1

Data set [21] deals with Mus musculus. The data set is described as follows: Analgesic activity in CD-1 mouse model of oxaliplatin-induced neuropathic pain assessed as reversal of lowering of threshold to cold stimuli at 10 mg/kg, po coadministered with oxaliplatin for 14 days measured 24 hrs post last dose by cold plate test. The format is functional, organism-based.

For the compound `O=C1[C@H](c2ccc(F)cc2)[C@@H](c2ccc3c(c2)OCO3)N1C1CCN(C(=O)n2cncn2)CC1` (racemic) [listing 1 of 2 here], the Time with Heart [1] was determined as 236.8 ms; in the data set on Heart [2], 235.48 ms; in the data set on Heart [3], 46.03 ms; in the data set with Heart [4], 46.18 ms; with Heart [5], 13.5 ms; in the data set with Heart [6], 76.38 ms. Further, the Time in the data set on Heart [7] amounted to 75.36 ms; in the data set with Heart [8] it was 76.02 ms. The Activity entry in the data set on Mus musculus [9] is “Non-toxic”; in the data set with Heart [11], 254.38 bpm; in the data set on Heart [12], 254.18 bpm; in the data set on Heart [13], 252.65 bpm. Also, the concentration for half-maximal inhibition (IC50) on Monoglyceride lipase was found to be 7.4 nM. Further, the minimal effective dose with Mus musculus [10] came to 0.3 mg/kg.

Regarding `O=C1[C@H](c2ccc(F)cc2)[C@@H](c2ccc3c(c2)OCO3)N1C1CCN(C(=O)n2cncn2)CC1` (racemic) [listing 2 of 2 here], the inhibition result in the data set with Mus musculus [14] and in the data set on Mus musculus [18] was “Active” in each case. Moreover, the outcome with Mus musculus [15] and in the data set on Mus musculus [21] was Active. Further, the result in the data set on Mus musculus [16] and in the data set with Mus musculus [17] was inactive. Further, the inhibition result in the data set on Mus musculus [19] and in the data set on Mus musculus [20] was “inactive” each time.
